Converted amounts (≈) assume the structure as drawn. The source made the active and inactive calls. The rule behind the calls is not given here.
Assays:
[1] = test system: Rattus norvegicus; experiment: (§1) Acute hemodynamic effect in isoflurane-anesthetized Sprague-Dawley rat assessed as increase in cardiac output at 6 ug/min/kg, iv infused into jugular vein for 15 mins with continuous monitoring of hemodynamics followed by monitoring for additional 15 mins after terminating infusion by pressure-volume loop analysis relative to control; type: functional, organism-based
Outline: (§2)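 Male SD rats under isoflurane, instrumented with a Millar PV-loop catheter in the LV and a pressure catheter in the abdominal aorta. After a stable baseline, test agent or N,N-dimethylacetamide vehicle (100 μL/kg/min) infused into the jugular vein for 15 min. Hemodynamics were monitored continuously during infusion and for 15 min after it stopped. n = 7–8 per dose, vehicle n = 10.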

[2] = as §1, with “Toxicity” for “Acute hemodynamic effect”, “effect on blood pressure by measuring transient blood pressure drop” for “increase in cardiac output”; type: organism-based; conditions: in vivo, 0.25 h; outline: as §2
[3] = as §1, with “Toxicity” for “Acute hemodynamic effect”, “effect on heart rate” for “increase in cardiac output”; type: organism-based; conditions: in vivo, 0.25 h; outline: as §2
[4] = molecular target: T1, Apelin receptor (Homo sapiens, UniProt P35414); experiment: Agonist activity at human APJ-R expressed in HEK293 cells assessed as inhibition of forskolin- stimulated cAMP accumulation incubated for 30 mins by HTRF assay; type: functional, cell-based
T1 sequence (P35414 whole entry): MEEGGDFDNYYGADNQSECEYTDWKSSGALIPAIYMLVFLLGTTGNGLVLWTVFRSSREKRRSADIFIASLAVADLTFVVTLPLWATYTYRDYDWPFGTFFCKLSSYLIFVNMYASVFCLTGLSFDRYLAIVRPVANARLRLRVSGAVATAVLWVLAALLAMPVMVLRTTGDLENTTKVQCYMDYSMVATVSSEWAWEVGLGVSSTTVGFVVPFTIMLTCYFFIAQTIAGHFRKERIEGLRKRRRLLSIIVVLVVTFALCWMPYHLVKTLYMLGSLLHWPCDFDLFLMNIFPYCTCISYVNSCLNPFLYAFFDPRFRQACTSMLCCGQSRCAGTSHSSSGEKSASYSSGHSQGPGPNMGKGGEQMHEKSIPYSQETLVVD

[5] = molecular target: T2, Apelin receptor (Homo sapiens) (UniProt P35414); experiment: Displacement of [125I]-apelin-13 from human APJ-R expressed in HEK293 cell membranes incubated for 1 hr by radioligand binding assay
T2 sequence (whole entry): T1 sequence (P35414 whole entry)
Outline: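 Membranes from HEK293 cells expressing human APJ-R (1 μg) were incubated with increasing test concentrations and 0.1 nM [125I]-(Pyr1)apelin-13. Buffer was 25 mM HEPES, 10 mM MgCl2, 2 mM EGTA and 0.1% BSA, pH 7.2. Incubation ran 1 h at room temperature. Bound ligand was separated on 0.3% polyethyleneimine-soaked GF/B filters.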

[6] = test system: Rattus norvegicus; experiment: as §1, with “10 to 1000” for “6”; type: functional, organism-based; outline: as §2
[7] = molecular target: T3, Apelin receptor (Rattus norvegicus, UniProt Q9JHG3); experiment: Agonist activity at rat APJ-R expressed in HEK293 cells assessed as inhibition of forskolin- stimulated cAMP accumulation incubated for 30 mins by HTRF assay; type: functional, cell-based
T3 sequence (Q9JHG3 whole entry): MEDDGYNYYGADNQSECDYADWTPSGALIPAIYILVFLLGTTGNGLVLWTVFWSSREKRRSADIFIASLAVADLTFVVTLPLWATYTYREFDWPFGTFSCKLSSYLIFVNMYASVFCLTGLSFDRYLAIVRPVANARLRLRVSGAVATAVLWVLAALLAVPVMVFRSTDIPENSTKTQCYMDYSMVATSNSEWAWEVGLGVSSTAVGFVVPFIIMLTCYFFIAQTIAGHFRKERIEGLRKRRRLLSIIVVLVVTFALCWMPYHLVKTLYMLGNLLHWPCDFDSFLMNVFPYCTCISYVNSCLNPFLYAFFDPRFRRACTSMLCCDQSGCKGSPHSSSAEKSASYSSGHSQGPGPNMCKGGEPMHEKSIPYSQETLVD

[8] = Solubility in pH 7.4 buffer using amorphous form; type: physicochemical
[9] = test system: Rattus norvegicus; experiment: as §1, with “100” for “6”; type: functional; outline: as §2
[10] = as §1, with “Toxicity” for “Acute hemodynamic effect”, “effect on blood pressure by measuring transient blood pressure drop” for “increase in cardiac output”, “100” for “6”; type: organism-based; conditions: in vivo, 0.25 h; outline: as §2
[11] = as §1, with “Toxicity” for “Acute hemodynamic effect”, “effect on heart rate” for “increase in cardiac output”, “100” for “6”; type: organism-based; conditions: in vivo, 0.25 h; outline: as §2
[12] = as §1, with “Toxicity” for “Acute hemodynamic effect”, “effect on heart rate” for “increase in cardiac output”, “10 to 1000” for “6”; type: organism-based; conditions: in vivo, 0.25 h; outline: as §2
[13] = Plasma concentration in Sprague-Dawley rat at 10 ug/min/kg, iv infused into jugular vein for 15 mins; type: ADME, organism-based
Outline: (§3)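 Rats separate from the hemodynamic groups received the same 15 min jugular infusions (n = 3/dose). Plasma concentration (μM) was measured at the end of the 15 min infusion. Washout samples were also taken after stopping the 10 and 1000 μg/kg/min infusions.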

[14] = Plasma concentration in Sprague-Dawley rat at 100 ug/min/kg, iv infused into jugular vein for 15 mins; type: ADME, organism-based; outline: as §3
[15] = Plasma concentration in Sprague-Dawley rat at 1000 ug/min/kg, iv infused into jugular vein for 15 mins; type: ADME, organism-based; outline: as §3

EC50 [4] | Structure (SMILES) | other results
 | CSCC[C@H](NC(=O)[C@@H]1CCCN1C(=O)CNC(=O)[C@H](CCCCN)NC(=O)[C@H](Cc1cnc[nH]1)NC(=O)[C@H](CO)NC(=O)[C@H](CC(C)C)NC(=O)[C@H](CCCNC(=N)N)NC(=O)[C@@H]1CCCN1C(=O)[C@H](CCCNC(=N)N)NC(=O)[C@@H]1CCC(=O)N1)C(=O)N1CCC[C@H]1C(=O)N[C@@H](Cc1ccccc1)C(=O)O | Activity [1]: Active; Activity [2]: Non-Toxic; Activity [3]: Non-Toxic
59 nM | COc1ccc(NC(=O)c2ccc(Cl)cc2-c2ccc(C(=O)N[C@H](CO)c3ccccc3)cc2C(=O)O)cc1F | 
2.7 nM | COC[C@H](NC(=O)c1ccc(-c2cc(Cl)ccc2C(=O)Nc2ccc(OC)c(F)c2)c(C(=O)O)c1)c1ccccc1 | 
9 nM | CCC[C@@H](NC(=O)c1ccc(-c2ccc(Cl)cc2-c2nc3ccccc3[nH]2)c(C(=O)O)c1)c1ccccc1 | 
0.33 nM | CCC[C@@H](NC(=O)c1ccc(-c2cc(Cl)ccc2C(=O)Nc2ccc(OC)c(F)c2)c(C(=O)O)c1)c1ccccc1 | 
 | CCC[C@@H](NC(=O)c1ccc(-c2c(Cl)cccc2-c2nc3ccccc3[nH]2)c(C(=O)O)c1)c1ccccc1 (stereo in doubt; 15a) [listing 1 of 2 here] | inhibition [5]: Active; Activity [6]: Dose-dependent effect
7.4 nM | CCC[C@@H](NC(=O)c1ccc(-c2cc(Cl)ccc2-c2ncc(-c3ccccc3)[nH]2)c(C(=O)O)c1)c1ccccc1 | 
0.18 nM | CCC[C@@H](NC(=O)c1ccc(-c2c(C)cccc2-c2nc3ccccc3[nH]2)c(C(=O)O)c1)c1ccccc1 | 
0.083 nM | CCC[C@@H](NC(=O)c1ccc(-c2cc(Cl)ccc2-c2nc3cc(OC)ccc3[nH]2)c(C(=O)O)c1)c1ccccc1 | 
29 nM | COc1ccc(NC(=O)c2ccc(Cl)cc2-c2ccc(C(=O)Nc3ccc4c(c3)CCC4)cc2C(=O)O)cc1F | 
51 nM | CCC[C@@H](NC(=O)c1ccc(-c2cc(Cl)ccc2-c2nc3cccc(C)c3[nH]2)c(C(=O)O)c1)c1ccccc1 | 
5.7 nM | CCC[C@@H](NC(=O)c1ccc(-c2cc(OC)ccc2-c2nc3ccccc3[nH]2)c(C(=O)O)c1)c1ccccc1 | 
0.19 nM | COC[C@@H](NC(=O)c1ccc(-c2cc(Cl)ccc2C(=O)Nc2ccc(OC)c(F)c2)c(C(=O)O)c1)c1ccccc1 | 
22 nM | CCC[C@@H](NC(=O)c1ccc(-c2c(Cl)cccc2-c2nc3ccccc3[nH]2)c(C(=O)O)c1)c1ccccc1 (stereo in doubt; 15b) | EC50 [7]: 43 nM
0.51 nM | CCC[C@@H](NC(=O)c1ccc(-c2c(F)cccc2-c2nc3ccccc3[nH]2)c(C(=O)O)c1)c1ccccc1 | 
0.062 nM | CCC[C@@H](NC(=O)c1ccc(-c2c(Cl)cccc2-c2nc3cc(OC)ccc3[nH]2)c(C(=O)O)c1)c1ccccc1 | EC50 [7]: 0.12 nM; solubility [8]: 180 µg/mL (≈ 325 µM)
1.4 nM | CCC[C@@H](NC(=O)c1ccc(-c2cc(Cl)ccc2-c2nc3ccccc3[nH]2)c(C(=O)O)c1)c1ccccc1 | 
4900 nM | CCC[C@@H](NC(=O)c1ccc(-c2cc(Cl)ccc2-c2nc3ccccc3o2)c(C(=O)O)c1)c1ccccc1 | 
0.6 nM | CCC[C@@H](NC(=O)c1ccc(-c2cc(Cl)ccc2-c2nc3cc(C)ccc3[nH]2)c(C(=O)O)c1)c1ccccc1 | 
2100 nM | CCC[C@@H](NC(=O)c1ccc(-c2cccc(Cl)c2-c2nc3ccccc3[nH]2)c(C(=O)O)c1)c1ccccc1 | 
1.5 nM | CCC[C@@H](NC(=O)c1ccc(-c2cc(C)ccc2-c2nc3ccccc3[nH]2)c(C(=O)O)c1)c1ccccc1 | 
0.093 nM | CCC[C@@H](NC(=O)c1ccc(-c2c(Cl)cccc2-c2nc3ccccc3[nH]2)c(C(=O)O)c1)c1ccccc1 (stereo in doubt; 15a) [listing 2 of 2 here] | EC50 [7]: 0.12 nM; solubility [8]: 660 µg/mL (≈ 1260 µM); Activity [9]: 10%; Activity [10]: < 5%; Activity [11]: Non-Toxic; Activity [12]: Non-Toxic; concentration at 0.25 h [13]: 0.44 µM; concentration at 0.25 h [14]: 4.4 µM; concentration at 0.25 h [15]: 82 µM
5.7 nM | CCC[C@@H](NC(=O)c1ccc(-c2ccccc2-c2nc3ccccc3[nH]2)c(C(=O)O)c1)c1ccccc1 | 
19 nM | CCC[C@@H](NC(=O)c1ccc(-c2cc(Cl)ccc2-c2nc3ccncc3[nH]2)c(C(=O)O)c1)c1ccccc1 | 
0.31 nM | CCC[C@@H](NC(=O)c1ccc(-c2cc(Cl)ccc2-c2nc3cc(Cl)ccc3[nH]2)c(C(=O)O)c1)c1ccccc1 | 
0.2 nM | CCC[C@@H](NC(=O)c1ccc(-c2c(Cl)cccc2-c2nc3ccccc3[nH]2)c(C(=O)O)c1)c1ccccc1 (stereo in doubt; 12f) | 

— ChEMBL document CHEMBL4321849, “Biphenyl Acid Derivatives as APJ Receptor Agonists” (J Med Chem, 2019)
